Among the data in ChEMBL document CHEMBL4219251, “Synthesis and biological evaluation of 2,4-disubstituted phthalazinones as Aurora kinase inhibitors” (Bioorg Med Chem, 2018) are IC50, inhibition and Activity values, retold here.

In test [1] the test system is HeLa. The experiment in a line: Antiproliferative activity against human HeLa cells after 72 hrs by MTT assay. It counts as functional, cell-based. As to conditions: Homo sapiens, HeLa, 72 h. The gist of the method:
(§1)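 Cells kept in RPMI-1640 with 10% FBS at 37 °C, 5% CO2. Seeded at 5×10^3 cells/well and grown 24 h, then exposed 72 h at 37 °C to five concentrations (0.01, 0.1, 1, 10, 100 μM) in medium. MTT added for 4 h, formazan dissolved in DMSO, absorbance read at 490 nm. IC50 taken from a log plot of percent of control vs concentration; means ± SD of triplicate experiments.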

Test [2] relates to A549. The experiment in a line: Antiproliferative activity against human A549 cells after 72 hrs by MTT assay. The format is functional, cell-based. The following applies: Homo sapiens, A549, 72 h. In short, it runs like this:
as §1
For orientation: Tetrazolium dyes change colour on reduction, which living cells bring about.

For test [3], the system named is HepG2. The experiment in a line: Antiproliferative activity against human HepG2 cells after 72 hrs by MTT assay. The following applies: Homo sapiens, HepG2, 72 h. The format is functional, cell-based. In short, it runs like this: as §1
Test [4] deals with LoVo. The experiment in a line: Antiproliferative activity against human LoVo cells after 72 hrs by MTT assay. The format is functional, cell-based. As to conditions: Homo sapiens, LoVo, 72 h. In short, it runs like this:
as §1

Test [5] has as its system HCT-116. The experiment in a line: Antiproliferative activity against human HCT116 cells after 72 hrs by MTT assay. It counts as functional, cell-based. As to conditions: Homo sapiens, HCT-116, 72 h. The gist of the method:
as §1

The target in test [6] is T1, Aurora kinase A (Homo sapiens, UniProt O14965).
T1 sequence (O14965 whole entry): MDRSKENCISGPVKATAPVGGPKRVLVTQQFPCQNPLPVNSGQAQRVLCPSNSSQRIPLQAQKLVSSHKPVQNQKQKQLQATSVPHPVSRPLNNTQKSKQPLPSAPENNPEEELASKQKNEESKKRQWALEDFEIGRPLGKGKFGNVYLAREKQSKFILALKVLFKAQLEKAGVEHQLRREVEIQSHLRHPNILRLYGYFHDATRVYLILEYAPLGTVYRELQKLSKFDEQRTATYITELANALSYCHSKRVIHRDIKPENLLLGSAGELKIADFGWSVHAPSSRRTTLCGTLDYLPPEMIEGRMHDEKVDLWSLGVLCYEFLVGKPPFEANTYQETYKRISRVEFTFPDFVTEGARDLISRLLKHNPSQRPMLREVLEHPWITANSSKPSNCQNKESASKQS
Put plainly: Inhibition of Aurora A (unknown origin) using kemptide as substrate after 30 mins by kinase-Glo luminescence method. In short, it runs like this:
(§2)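 Luminescent kinase assay. Reaction buffer: 40 mM Tris pH 7.4, 10 mM MgCl2, 1 mM DTT, 0.1 mg/ml BSA, 10 μM ATP, 0.2 μg/ml kinase, 100 μM Kemptide. Compounds tested at 0.1, 1, 10, 100 and 1000 nM (diluted in PBS). Reactions ran 30 min at 37 °C, signal read by Kinase-Glo luminescence, IC50 fitted from the curves.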

Test [7] addresses T2, Aurora kinase B (Homo sapiens, UniProt Q96GD4). Put plainly: Inhibition of Aurora B (unknown origin) using kemptide as substrate after 30 mins by kinase-Glo luminescence method. The gist of the method:
as §2
A general note: Kinase-Glo reads ATP consumption through a luciferase reaction.

In test [8] the target is T3, Aurora kinase A (Homo sapiens) (UniProt O14965).
T3 sequence (whole entry): T1 sequence (O14965 whole entry)
Put plainly: Inhibition of Aurora A phosphorylation at Thr288 residue in human HeLa cells after 6 hrs by Western blot method. The format is cell-based. In short, it runs like this:
(§3)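 HeLa cells treated 6 h at 0, 0.5, 2.5 or 5.0 μM. Lysates (20–30 μg) resolved on 12% SDS-PAGE and blotted to PVDF. Probed overnight at 4 °C with antibodies to phospho-AurA Thr288, phospho-AurB Thr232 and total AurA/AurB. β-actin used as loading control. Values are mean ± SD versus control.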
In general terms: A western blot detects proteins with antibodies after separation by electrophoresis.

Test [9] has as its target T2, Aurora kinase B. Put plainly: Inhibition of Aurora B phosphorylation at Thr232 residue in human HeLa cells after 6 hrs by Western blot method. The format is cell-based. In short, it runs like this: as §3
Test [10] deals with T3, Aurora kinase A (Homo sapiens). Put plainly: Inhibition of Aurora A phosphorylation at Thr288 residue in human HeLa cells at 5 uM after 6 hrs by Western blot method. The format is cell-based. In short, it runs like this: as §3
The target of test [11] is T2, Aurora kinase B. The experiment in a line: Inhibition of Aurora B phosphorylation at Thr232 residue in human HeLa cells at 5 uM after 6 hrs by Western blot method. It counts as cell-based. In short, it runs like this:
as §3

The subject of test [12] is HeLa. Put plainly: Cell cycle arrest in human HeLa cells assessed as accumulation at G1 phase at 0.5 uM after 24 hrs by propidium iodide staining based FACS analysis (reference value: 65.66%). It counts as functional. The gist of the method:
(§4)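 HeLa cells exposed 24 h to 0, 0.5, 2.0 or 5.0 μM. (1–5)×10^5 cells harvested, washed twice in PBS, fixed overnight or longer in 75% ice-cold ethanol, then washed three times in PBS. DNA stained 15 min in darkness with 1% Triton X-100, 0.01% RNase, 0.05% PI. Phase distribution measured by flow cytometry.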

The subject of test [13] is HeLa. The experiment in a line: Cell cycle arrest in human HeLa cells assessed as accumulation at G2/M phase at 0.5 uM after 24 hrs by propidium iodide staining based FACS analysis (reference value: 9.63%). It counts as functional. The gist of the method:
as §4

Test [14] concerns HeLa. Put plainly: Cell cycle arrest in human HeLa cells assessed as accumulation at S phase at 0.5 uM after 24 hrs by propidium iodide staining based FACS analysis (reference value: 24.72%). It counts as functional. The gist of the method:
as §4

The subject of test [15] is HeLa. The experiment in a line: Cell cycle arrest in human HeLa cells assessed as accumulation at G1 phase at 2 uM after 24 hrs by propidium iodide staining based FACS analysis (reference value: 65.66%). It counts as functional. In short, it runs like this:
as §4

The subject of test [16] is HeLa. Put plainly: Cell cycle arrest in human HeLa cells assessed as accumulation at G2/M phase at 2 uM after 24 hrs by propidium iodide staining based FACS analysis (reference value: 9.63%). It counts as functional. The gist of the method: as §4
Test [17] has as its system HeLa. Put plainly: Cell cycle arrest in human HeLa cells assessed as accumulation at S phase at 2 uM after 24 hrs by propidium iodide staining based FACS analysis (reference value: 24.72%). The format is functional. In short, it runs like this:
as §4

Test [18] deals with HeLa. The experiment in a line: Cell cycle arrest in human HeLa cells assessed as accumulation at G1 phase at 5 uM after 24 hrs by propidium iodide staining based FACS analysis (reference value: 65.66%). It counts as functional.
Test [19] concerns HeLa. Put plainly: Cell cycle arrest in human HeLa cells assessed as accumulation at G2/M phase at 5 uM after 24 hrs by propidium iodide staining based FACS analysis (reference value: 9.63%). It counts as functional.
Test [20] concerns HeLa. The experiment in a line: Cell cycle arrest in human HeLa cells assessed as accumulation at S phase at 5 uM after 24 hrs by propidium iodide staining based FACS analysis (reference value: 24.72%). The format is functional.
The subject of test [21] is HeLa. Put plainly: Cell cycle arrest in human HeLa cells assessed as accumulation at G2/M phase after 24 hrs by propidium iodide staining based FACS analysis. It counts as functional. In short, it runs like this:
as §4

Test [22] deals with HeLa. The experiment in a line: Downregulation of Cyclin-B1 protein level in human HeLa cells after 24 hrs by Western blot method. It counts as functional, cell-based. In short, it runs like this:
(§5)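 HeLa cells treated 24 h at 0, 0.5, 2.0 or 5.0 μM, or with VX-680 at 5.0 μM. Lysed in Tris-HCl pH 7.5/NP-40/SDS buffer with protease inhibitors, 20–30 μg protein run on 12% SDS-PAGE, transferred to PVDF, probed overnight at 4 °C with anti-cyclinB1 and anti-cdc2. β-actin served as loading control. Values are mean ± SD.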

Test [23] concerns HeLa. Put plainly: Downregulation of Cdc2 protein level in human HeLa cells after 24 hrs by Western blot method. The format is functional, cell-based. The gist of the method: as §5

pIC50: −log10 of the molar value. The source made the active and inactive calls. The calls are words filed in the database; no cut-off is given here.

T2 sequence (Q96GD4 whole entry): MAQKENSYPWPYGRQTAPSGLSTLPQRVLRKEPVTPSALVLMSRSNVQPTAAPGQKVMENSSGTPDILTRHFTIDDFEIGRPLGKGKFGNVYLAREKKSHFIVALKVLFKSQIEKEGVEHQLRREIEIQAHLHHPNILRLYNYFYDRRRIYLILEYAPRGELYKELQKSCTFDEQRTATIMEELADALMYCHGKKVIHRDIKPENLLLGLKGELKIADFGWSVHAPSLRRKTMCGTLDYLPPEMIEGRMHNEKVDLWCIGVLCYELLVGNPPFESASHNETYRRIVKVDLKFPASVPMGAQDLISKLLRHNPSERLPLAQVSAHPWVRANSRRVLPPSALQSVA

Usually pIC50 stands for −log10 of the IC50, conventionally taken in molar units. Take `Cn1cc(-c2nn(Cc3ccc(C(=O)NC4CCCCC4)cc3)c(=O)c3ccccc23)cn1`: the pIC50 in test [1] was 5.66; in [2] it was 5.48; in [3] it was 5.34; in [4] it was 5.59; in test [5] it was 5.42; in [6], 6.93. Besides, in [7], the pIC50 is 7.10. Also, the inhibition entry in test [8] and in [9] was “Dose-dependent effect” throughout. For the same molecule, the inhibition result in [10] and in [11] was “Active” in each case. For the same molecule, the Activity in test [12] came to 34.87%; in [13], 34.66%; in [14], 30.47%; in test [15] it was 5.98%; in [16], 81.19%; in test [17], 12.83%. For the same molecule, the Activity is 7.34% in test [18]; 87.17% in test [19]; 5.48% in [20]; “Dose-dependent effect” in test [21]; “Dose-dependent effect” in test [22]; “Dose-dependent effect” in test [23].
